Rce1 inh: yeast Ras-converting enzyme inhibition | 0.27% of 290,000 active | yeast membranes, quenched prenylated peptide cleavage fluorescence | calls only;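 active = fall in fluorescence gain of 50% or more versus controls, with final raw signal at or below 3038400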
Target sequence (Q03530 whole entry, looked up): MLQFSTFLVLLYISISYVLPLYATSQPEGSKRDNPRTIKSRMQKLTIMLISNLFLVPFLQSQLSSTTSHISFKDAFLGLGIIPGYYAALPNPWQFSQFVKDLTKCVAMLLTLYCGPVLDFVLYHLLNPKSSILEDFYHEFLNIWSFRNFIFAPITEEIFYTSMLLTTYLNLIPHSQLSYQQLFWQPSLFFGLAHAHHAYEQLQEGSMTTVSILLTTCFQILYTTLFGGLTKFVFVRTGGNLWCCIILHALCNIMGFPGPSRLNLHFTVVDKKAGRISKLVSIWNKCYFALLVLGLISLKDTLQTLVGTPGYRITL
procasp7 counter: counter-screen for procaspase-3 activators: activators of human procaspase-7. recombinant procaspase-7, Ac-DEVD-pNA absorbance 405 nm; D23A/D198A/D206A triple mutant, cannot self-cleave; scale: DMSO 0, 5 µM enzyme 100. activation, % at 8.5 µM. 0.093% of 330,000 active;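 active = percent activation above the screen-wide mean plus 3 SD, cut at about 25% in these data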
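signal = Epi-absorbance of released pNA at 405 nm, two timepoints | assay system = Uncleavable procaspase-7 mutant enzyme | reagent = Ac-DEVD-pNA substrate, 400 µM as added | times = 1 h enzyme–compound preincubation and 2 h substrate reaction, both 25 °C | benchmarks = low DMSO alone, high DMSO plus 5 µM PC-7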
proCasp3 act: activators of human procaspase-3 | P42574 | recombinant procaspase-3 D3A, Ac-DEVD-pNA absorbance 405 nm | activation, % at 8.5 µM | 0.11% of 330,000 active | AID 463141;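 active = activation above the mean of all tested compounds plus 3 SD, cut at about 21% in these data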
Target sequence (P42574 whole entry D9A/D28A/D175A): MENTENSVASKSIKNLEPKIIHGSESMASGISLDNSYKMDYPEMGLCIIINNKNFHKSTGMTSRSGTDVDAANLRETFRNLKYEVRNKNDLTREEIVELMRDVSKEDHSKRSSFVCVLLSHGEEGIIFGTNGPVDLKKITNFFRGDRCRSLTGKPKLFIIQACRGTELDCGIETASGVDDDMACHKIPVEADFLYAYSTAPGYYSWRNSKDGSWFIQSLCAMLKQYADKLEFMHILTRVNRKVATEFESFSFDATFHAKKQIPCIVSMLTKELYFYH
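Assay system: Procaspase-3 D3A mutant, all three cleavage aspartates alanine. Buffer or medium: Zinc-free HEPES saline buffer with Triton X-100. Times: 1 h compound preincubation, 2 h substrate hydrolysis at 25 °C. Measured by: 405 nm absorbance of p-nitroaniline, reads at 0 and 120 min. Read-out basis: percent activation relative to control range. Replicates: singlicate.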
Lipid droplet: modulators of hepatic lipid droplet formation. AML12 mouse hepatocytes, oleate lipid droplets, BODIPY imaging. inhibition, % at 6.5 µM. 0.4% of 240,000 active;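 active = lipid droplet intensity inhibited by at least 50%, with more than 500 cells counted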
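Material: mouse AML12 hepatocyte cell line, fixed after treatment; Timing: compound with oleate, overnight; Technique: high-content imaging of BODIPY-stained droplets and DAPI nuclei; Probe or stimulus: oleate, 100 µM final; Dosing: compound at 6.5 µM only.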
pCIP destab: compounds decreasing mouse p/CIP protein stability; AID 1984; F442A p/CIP-EGFP cells, EGFP fluorescence, 16 h; decrease of EGFP signal, % at 10 µM; 0.01% of 290,000 active;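 active = EGFP signal decrease of at least 30% at 10 µM or well 3 SD below plate mean, unless failing retest; inactive = the rest, including hits failing retest or dose response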
FXN GAA850 act: activators of GAA850 frataxin (FXN) promoter; HEK293 lucGAA850 FXN promoter luciferase reporter, 24 h; percent of 10 µM SAHA response; activation, % at 6 µM; 0.56% of 360,000 active;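 active = activation above the average of all compounds screened plus 3 SD, cutoff fixed separately per campaign, cut at about 7.5% in these data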
Hep lipid conf: hepatic lipid droplet formation inhibition, confirmed | 65% of 870 active | inhibition, % at 5.2 µM | AML12 mouse hepatocytes, BODIPY lipid droplet imaging; droplets induced with 100 µM oleic acid | shares compounds with Lipid droplet | AID 463183;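 active = inhibition of lipid droplet metric at least 50%, with more than 300 cells in each of four replicates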
AML12 cytotox: AML12 hepatocyte cytotoxicity (counter-screen). shares compounds with Lipid droplet. AML12 mouse hepatocytes, DAPI nuclear morphology cytotoxicity imaging; hits give high values; cells fed 100 µM oleate overnight. z-score at 5 µM. 3% of 870 active. AID 463200; in the data active = z-score above about 6.3;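 also: compound exposure lasted overnight at 37 °C before fixation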
AML12 tox ATP: AML12 hepatocyte cytotoxicity, confirmed; AID 463219; cytotoxicity, % at 50 µM; shares compounds with Lipid droplet; 530 tested, under 10 active; AML12 mouse hepatocyte viability, ATP luminescence; cells loaded with 100 µM oleic acid;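 active = cytotoxicity above 50% in each of four replicates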;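 also: compound exposure lasted overnight at 37 °C before the ATP read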
Each line names hits and unclear results; the compound was inactive in the other large screens (follow-up assays come after a bar, where shown); ! = not active in a repeat. Shown are actives, neighbours in structure and some others; about 1.2% of the full set was active somewhere.

CN(C)c1ccc(C(CNS(=O)(=O)c2ccc(F)cc2)c2c[nH]c3ccccc23)cc1 (centres undefined)	none
Cc1nn(C)c(C)c1S(=O)(=O)NC1CCCC1	none (no result: Lipid droplet)
COc1cc(NC(=O)c2cc3ccccc3o2)ccc1NC(=O)c1ccco1	none (no result: Rce1 inh)
O=c1[nH]cnc2sc(-c3ccccc3)cc12	none
COc1ccccc1NC(=O)C1CCN(C(=O)NCc2ccccc2)CC1	Lipid droplet 51 | Hep lipid conf 80 | AML12 cytotox inactive | AML12 tox ATP inactive
COc1ccc2[nH]c3c(c2c1)CCN1C(=O)N([C@@H](C)C(=O)NCCc2ccc(OC)c(OC)c2)C(=O)[C@]31C	none (no result: Lipid droplet)
CCOc1ccc(-n2c(SCC(=O)Nc3ccc(CC)cc3)nc3n[nH]c(C)c3c2=N)cc1	Lipid droplet 51 | Hep lipid conf inactive | AML12 cytotox inactive
COc1ccc(OC)c(/C=C/C(=O)N(C)CC(=O)Nc2ccc(C)cc2)c1	Lipid droplet 59 | Hep lipid conf 77 | AML12 cytotox inactive | AML12 tox ATP inactive
Cc1cn([C@H]2C[C@H](O)[C@@H](CCC(=O)NCc3ccccc3)O2)c(=O)[nH]c1=O	none (no result: Rce1 inh, procasp7 counter, proCasp3 act, Lipid droplet, pCIP destab)
Cc1ccc(/C=C/S(=O)(=O)NCCC(=O)NCc2ccccc2F)cc1	none (no result: Rce1 inh, Lipid droplet, pCIP destab)
COc1ccccc1N=Nc1c(C)[nH]n(-c2ccccc2)c1=O	Lipid droplet 56 | Hep lipid conf inactive | AML12 cytotox inactive
FC(F)(F)COc1nc(N2CCOCC2)nc(N(c2ccccc2)c2ccccc2)n1	Lipid droplet 51 | Hep lipid conf 73 | AML12 cytotox inactive | AML12 tox ATP inactive
CC(=O)c1ccc(N2CCC(C)CC2)c(F)c1	none
COc1c(C)cc(C(O)c2ncc(-c3ccccc3F)[nH]2)cc1C (centres undefined)	none (no result: Rce1 inh, procasp7 counter, proCasp3 act, Lipid droplet, pCIP destab)
O=C(NCCO)c1cc2ccccc2cc1O	Lipid droplet 50! | Hep lipid conf inactive | AML12 cytotox inactive
CCOc1ccccc1N1CCN(C(=O)NCc2ccc(C)cc2)CC1	Lipid droplet 65 | Hep lipid conf inactive | AML12 cytotox inactive | AML12 tox ATP inactive
O=S1(=O)N=C(Oc2cccc3ccccc23)c2ccccc21	Lipid droplet 66 | Hep lipid conf inactive | AML12 cytotox inactive
COc1nnc(OC)c2ccccc12	none (no result: Lipid droplet)
CCCN(CCC)C(=O)CSc1nc2n[nH]c(C)c2c(=N)n1-c1ccc(OCC)cc1	none (no result: Lipid droplet)
CCN1C(=O)[C@H]2[C@@H](c3ccc(OC)cc3)N[C@]3(CCCN(Cc4ccc(C)cc4)C3=O)[C@H]2C1=O	none (no result: Rce1 inh, procasp7 counter, proCasp3 act, Lipid droplet, pCIP destab)
NC(c1csc(Nc2ncccn2)n1)c1ccccc1Cl (centres undefined)	none (no result: Rce1 inh, procasp7 counter, proCasp3 act, Lipid droplet, pCIP destab)
O=C1C(NS(=O)(=O)c2cccs2)=C(N2CCN(c3cccc(Cl)c3)CC2)C(=O)c2ccccc21	Lipid droplet 61 | Hep lipid conf 112 | AML12 cytotox inactive | AML12 tox ATP inactive
Cc1c(C)n2c(SCC(=O)N3CC(C)OC(C)C3)nnc2[nH]c1=O (centres undefined)	none (no result: Lipid droplet, pCIP destab)
O=C(CN1C(=O)NC2(CCc3ccccc32)C1=O)Nc1ccc(Cl)cc1F (centres undefined)	none (no result: Rce1 inh, procasp7 counter, proCasp3 act, Lipid droplet, pCIP destab)
COc1ccc(C)cc1NCc1cc(=O)oc2cc(-c3ccccc3)c(O)cc12	none
Cc1ccc(NC(=O)CSc2nc3ccccc3nc2N2CCCC2)cc1	proCasp3 act 40, Lipid droplet 70 | Hep lipid conf 104 | AML12 cytotox inactive | AML12 tox ATP inactive
COc1ccccc1/C=N\Nc1ccccc1[N+](=O)[O-]	Lipid droplet 165 | Hep lipid conf 63 | AML12 cytotox inactive
COc1ccc(NC(=O)CSCC(=O)Nc2cc(Cl)ccc2N2CCOCC2)cc1	none (no result: Lipid droplet, pCIP destab)
C=CCn1c2ccccc2c(=O)c2cc(C#Cc3ccsc3)ccc21	none (no result: FXN GAA850 act)
CC1CCCN(C2=C(NS(=O)(=O)c3ccc(Br)cc3)C(=O)c3ccccc3C2=O)C1 (centres undefined)	Lipid droplet 50 | Hep lipid conf 112 | AML12 cytotox inactive | AML12 tox ATP inactive
CC(=O)c1ccc(N2CCCC2)c(F)c1	Lipid droplet 53 (no result: FXN GAA850 act) | Hep lipid conf inactive | AML12 cytotox inactive
Cc1cc(N2CCOCC2)n2nc(C)c(-c3ccccc3Cl)c2n1	Lipid droplet 78 (no result: procasp7 counter, proCasp3 act) | Hep lipid conf 107 | AML12 cytotox inactive | AML12 tox ATP inactive
COc1ccc(NC(=O)COC(=O)/C=C/C(=O)OCC(=O)Nc2ccc(OC)c(Cl)c2)cc1Cl	Lipid droplet 63 | Hep lipid conf inactive | AML12 cytotox inactive
CCc1ccc(NC(=O)CSc2nc3ccccc3nc2N2CCCC2)cc1	Lipid droplet 74 | Hep lipid conf 101 | AML12 cytotox inactive | AML12 tox ATP inactive
O=C(c1cc(Cl)cc(Cl)c1)N1CCC2CC1c1cc(N3CCCCC3)ccc12 (centres undefined)	none (no result: Rce1 inh, procasp7 counter, proCasp3 act, Lipid droplet, pCIP destab)
CCc1c(C#N)c(SCCC(=O)Nc2ccc(OC)cc2)nc2c1C(=O)CC(C)(C)C2	Lipid droplet 54 | Hep lipid conf 89 | AML12 cytotox inactive | AML12 tox ATP inactive
NC(=O)CC(NC(=O)Cc1cccc2ccccc12)c1ccc(N2CCN(c3ccc(F)cc3)CC2)c([N+](=O)[O-])c1 (centres undefined)	Lipid droplet 53.1 | Hep lipid conf inactive | AML12 cytotox inactive
COc1ccc(OC)c(/C=C/C(=O)N(C)CC(=O)Nc2cc(C)ccc2C)c1	Lipid droplet 60 | Hep lipid conf 95 | AML12 cytotox inactive | AML12 tox ATP inactive
CC1(CCC(=O)N2CCCC(N3CCN(c4cccc(C(F)(F)F)c4)CC3)C2)CC1 (centres undefined)	none
CC1(C(=O)Nc2cnc3ccccc3c2)CCN1Cc1cc2ccccc2o1 (centres undefined)	none (no result: Rce1 inh, procasp7 counter, proCasp3 act, Lipid droplet, pCIP destab)
Cc1[nH]c2ccccc2c1/C=N/Nc1ccccc1[N+](=O)[O-]	Lipid droplet 85 | Hep lipid conf 114 | AML12 cytotox inactive
O=C(NCc1ccc2c(c1)OCO2)c1cc(-c2ccccc2)c(N2CCOCC2)s1	Lipid droplet 73 | Hep lipid conf 109 | AML12 cytotox inactive | AML12 tox ATP inactive
Cc1ccc(NC(=O)CN(C)C(=O)/C=C/c2cccc(F)c2)cc1	none
